Source: ChEMBL document CHEMBL1671627, “Increasing trends in antimicrobial resistance among clinically important anaerobes and Bacteroides fragilis isolates causing nosocomial infections: emerging resistance to carbapenems” (2008)
Converted amounts (≈) assume the structure as drawn.

Tests used:
Format in all cases: functional
Prevotella bivia [1] = test: Antibacterial activity against Prevotella bivia assessed as susceptible isolates by CLSI agar dilution method in presence of clavulanate
Procedure, shortened: (§1)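 Agar dilution per CLSI guidelines on nonduplicate anaerobic bloodstream isolates collected at NTUH, January to December 2006. Isolates were spotted by Steers replicator onto supplemented Brucella blood agar and incubated anaerobically for 48 h at 35°C. MIC was the lowest drug concentration that inhibited growth. B. fragilis ATCC 25285, B. thetaiotaomicron ATCC 29741 and E. lentum ATCC 43055 were run as QC in each run.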

Phocaeicola vulgatus [2] = test: Antibacterial activity against beta-lactamase producing Bacteroides vulgatus by CLSI agar dilution method in presence of clavulanate
Procedure, shortened: (§2)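 CLSI agar dilution MICs for anaerobic blood isolates (nonduplicate) collected from bloodstream-infection patients at a Taiwanese tertiary hospital, January–December 2006. Isolates were spotted by Steers replicator onto supplemented Brucella blood agar and incubated anaerobically for 48 h at 35°C. MIC was the lowest drug concentration inhibiting growth. Each run included B. fragilis ATCC 25285, B. thetaiotaomicron ATCC 29741 and E. lentum ATCC 43055 as quality-control strains.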

Clostridium septicum [3] = test: Antibacterial activity against beta-lactamase producing Clostridium septicum assessed as susceptible isolates by CLSI agar dilution method in presence of clavulanate; procedure, shortened: as §2
[4] = system: Fusobacterium necrophorum; test: Antibacterial activity against Fusobacterium necrophorum assessed as resistant isolates by CLSI agar dilution method in presence of clavulanate
Procedure, shortened: (§3)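 207 nonduplicate anaerobic blood isolates from patients with bloodstream infections at NTUH, collected January–December 2006. MICs were determined by agar dilution following CLSI guidelines. Inocula were applied with a Steers replicator onto supplemented Brucella blood agar and incubated 48 h at 35°C in an anaerobic chamber. MIC was the lowest concentration inhibiting growth. B. fragilis ATCC 25285, B. thetaiotaomicron ATCC 29741 and E. lentum ATCC 43055 served as controls in each run.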

Clostridium septicum [5] = test: Antibacterial activity against beta-lactamase producing Clostridium septicum assessed as resistant isolates by CLSI agar dilution method in presence of clavulanate; procedure, shortened: as §3
Fusobacterium varium [6] = test: Antibacterial activity against Fusobacterium varium assessed as resistant isolates by CLSI agar dilution method in presence of clavulanate; procedure, shortened: as §3
[7] = system: Prevotella melaninogenica; test: Antibacterial activity against Prevotella melaninogenica assessed as susceptible isolates by CLSI agar dilution method in presence of clavulanate; procedure, shortened: as §1
Bacteroides fragilis = test: Antibacterial activity against Bacteroides fragilis assessed as resistant isolates by CLSI agar dilution method in presence of clavulanate; procedure, shortened: as §3
[8] = system: Prevotella melaninogenica; test: Antibacterial activity against Prevotella melaninogenica assessed as resistant isolates by CLSI agar dilution method in presence of clavulanate; procedure, shortened: as §3
Fusobacterium nucleatum [9] = test: Antibacterial activity against Fusobacterium nucleatum by CLSI agar dilution method in presence of clavulanate; procedure, shortened: as §1
[10] = system: Fusobacterium necrophorum; test: Antibacterial activity against Fusobacterium necrophorum by CLSI agar dilution method in presence of clavulanate; procedure, shortened: as §1
Prevotella buccae = test: Antibacterial activity against Prevotella buccae by CLSI agar dilution method in presence of clavulanate; conditions: Segatella buccae; procedure, shortened: as §1
Clostridium septicum [11] = test: Antibacterial activity against beta-lactamase producing Clostridium septicum by CLSI agar dilution method in presence of clavulanate; procedure, shortened: as §2
Bacteroides caccae [12] = test: Antibacterial activity against beta-lactamase producing Bacteroides caccae by CLSI agar dilution method in presence of clavulanate; procedure, shortened: as §1
Fusobacterium varium [13] = test: Antibacterial activity against Fusobacterium varium assessed as susceptible isolates by CLSI agar dilution method in presence of clavulanate; procedure, shortened: as §1
Clostridium tertium [14] = test: Antibacterial activity against beta-lactamase producing Clostridium tertium assessed as susceptible isolates by CLSI agar dilution method in presence of clavulanate; procedure, shortened: as §2
Phocaeicola vulgatus [15] = test: Antibacterial activity against beta-lactamase producing Bacteroides vulgatus by CLSI agar dilution method in presence of Tazobactam; procedure, shortened: as §2
Fusobacterium nucleatum [16] = test: Antibacterial activity against Fusobacterium nucleatum by CLSI agar dilution method in presence of Tazobactam; procedure, shortened: as §1
Bacteroides caccae [17] = test: Antibacterial activity against beta-lactamase producing Bacteroides caccae assessed as susceptible isolates by CLSI agar dilution method in presence of Tazobactam; procedure, shortened: as §1
[18] = system: Clostridium paraputrificum; test: Antibacterial activity against beta-lactamase producing Clostridium paraputrificum assessed as susceptible isolates by CLSI agar dilution method
[19] = system: Bacteroides thetaiotaomicron; test: Antibacterial activity against beta-lactamase producing Bacteroides thetaiotaomicron by CLSI agar dilution method
Fusobacterium nucleatum [20] = test: Antibacterial activity against Fusobacterium nucleatum assessed as resistant isolates by CLSI agar dilution method in presence of Tazobactam; procedure, shortened: as §3
Prevotella intermedia = test: Antibacterial activity against Prevotella intermedia assessed as resistant isolates by CLSI agar dilution method
Bacteroides uniformis [21] = test: Antibacterial activity against beta-lactamase producing Bacteroides uniformis by CLSI agar dilution method in presence of Tazobactam; procedure, shortened: as §1
Bacteroides uniformis [22] = test: Antibacterial activity against beta-lactamase producing Bacteroides uniformis assessed as susceptible isolates by CLSI agar dilution method in presence of Tazobactam; procedure, shortened: as §1
[23] = system: Prevotella melaninogenica; test: Antibacterial activity against Prevotella melaninogenica assessed as susceptible isolates by CLSI agar dilution method in presence of Tazobactam; procedure, shortened: as §1
[24] = system: Clostridium paraputrificum; test: Antibacterial activity against beta-lactamase producing Clostridium paraputrificum by CLSI agar dilution method in presence of Tazobactam; procedure, shortened: as §2
Clostridium tertium [25] = test: Antibacterial activity against beta-lactamase producing Clostridium tertium by CLSI agar dilution method
Phocaeicola vulgatus [26] = test: Antibacterial activity against beta-lactamase producing Bacteroides vulgatus assessed as resistant isolates by CLSI agar dilution method
Veillonella parvula = test: Antibacterial activity against Veillonella parvula by CLSI agar dilution method in presence of Tazobactam; procedure, shortened: as §1
Bacteroides caccae [27] = test: Antibacterial activity against beta-lactamase producing Bacteroides caccae assessed as resistant isolates by CLSI agar dilution method in presence of Tazobactam; procedure, shortened: as §3
Fusobacterium varium [28] = test: Antibacterial activity against Fusobacterium varium assessed as resistant isolates by CLSI agar dilution method in presence of Tazobactam; procedure, shortened: as §3
Fusobacterium varium [29] = test: Antibacterial activity against Fusobacterium varium assessed as resistant isolates by CLSI agar dilution method
Clostridium septicum [30] = test: Antibacterial activity against beta-lactamase producing Clostridium septicum assessed as susceptible isolates by CLSI agar dilution method in presence of Tazobactam; procedure, shortened: as §2
Prevotella bivia [31] = test: Antibacterial activity against Prevotella bivia assessed as resistant isolates by CLSI agar dilution method in presence of Tazobactam; procedure, shortened: as §3
Parvimonas micra = test: Antibacterial activity against beta-lactamase producing Micromonas micros assessed as resistant isolates by CLSI agar dilution method in presence of Tazobactam; procedure, shortened: as §3
[32] = system: Peptoniphilus asaccharolyticus; test: Antibacterial activity against beta-lactamase producing Peptoniphilus asaccharolyticus assessed as susceptible isolates by CLSI agar dilution method in presence of Tazobactam; procedure, shortened: as §2
Clostridium tertium [33] = test: Antibacterial activity against beta-lactamase producing Clostridium tertium by CLSI agar dilution method in presence of Tazobactam; procedure, shortened: as §2

Structure (SMILES): CC1(C)S[C@@H]2[C@H](NC(=O)[C@H](N)c3ccc(O)cc3)C(=O)N2[C@H]1C(=O)O [AMOXICILLIN]
- Activity (Prevotella bivia [1]): 81%
- MIC50 (Phocaeicola vulgatus [2]): 8 µg/mL
- MIC90 (Phocaeicola vulgatus [2]): 32 µg/mL
- Activity (Clostridium septicum [3]): 96%
- Activity [4]: 7%
- Activity (Clostridium septicum [5]): 4%
- Activity (Fusobacterium varium [6]): 7%
- Activity [7]: 81%
- Activity (Bacteroides fragilis): 23%
- Activity [8]: 6%
- MIC50 (Fusobacterium nucleatum [9]): 2 µg/mL
- MIC90 (Fusobacterium nucleatum [9]): 4 µg/mL
- MIC50 [10]: 2 µg/mL
- MIC90 [10]: 4 µg/mL
- MIC50 (Prevotella buccae): 4 µg/mL
- MIC90 (Prevotella buccae): 16 µg/mL
- MIC50 (Clostridium septicum [11]): 0.5 µg/mL
- MIC90 (Clostridium septicum [11]): 2 µg/mL
- MIC50 (Bacteroides caccae [12]): 8 µg/mL
- MIC90 (Bacteroides caccae [12]): 32 µg/mL
- Activity (Fusobacterium varium [13]): 89%
- Activity (Clostridium tertium [14]): 96%

Structure (SMILES): CCN1CCN(C(=O)N[C@@H](C(=O)N[C@@H]2C(=O)N3[C@@H]2SC(C)(C)[C@@H]3C(=O)O)c2ccccc2)C(=O)C1=O [PIPERACILLIN]
- MIC50 (Phocaeicola vulgatus [15]): 8 µg/mL
- MIC90 (Phocaeicola vulgatus [15]): 16 µg/mL
- MIC50 (Fusobacterium nucleatum [16]): 0.5 µg/mL
- MIC90 (Fusobacterium nucleatum [16]): 2 µg/mL
- Activity (Bacteroides caccae [17]): 96%
- Activity [18]: 100%
- MIC50 [19]: 32 µg/mL (≈ 61.8 µM)
- MIC90 [19]: > 128 µg/mL
- Activity (Fusobacterium nucleatum [20]): 0%
- Activity (Prevotella intermedia): 22%
- MIC50 (Bacteroides uniformis [21]): 8 µg/mL
- MIC90 (Bacteroides uniformis [21]): 16 µg/mL
- Activity (Bacteroides uniformis [22]): 96%
- Activity [23]: 100%
- MIC50 [24]: 0.5 µg/mL
- MIC90 [24]: 2 µg/mL
- MIC50 (Clostridium tertium [25]): 0.25 µg/mL (≈ 0.483 µM)
- MIC90 (Clostridium tertium [25]): 2 µg/mL (≈ 3.86 µM)
- Activity (Phocaeicola vulgatus [26]): 65%
- MIC (Veillonella parvula): > 0.03 µg/mL
- Activity (Bacteroides caccae [27]): 4%
- Activity (Fusobacterium varium [28]): 0%
- Activity (Fusobacterium varium [29]): 10%
- Activity (Clostridium septicum [30]): 100%
- Activity (Prevotella bivia [31]): 0%
- Activity (Parvimonas micra): 0%
- Activity [32]: 97%
- MIC50 (Clostridium tertium [33]): 0.5 µg/mL
- MIC90 (Clostridium tertium [33]): 2 µg/mL
